# Assay results from PMC11491786 (Zoological Research, 2024).
# No end group written: not given here.
# T1: FXIIa (Homo sapiens, UniProt P00748)
# T1 sequence (P00748 373-615 limits assumed): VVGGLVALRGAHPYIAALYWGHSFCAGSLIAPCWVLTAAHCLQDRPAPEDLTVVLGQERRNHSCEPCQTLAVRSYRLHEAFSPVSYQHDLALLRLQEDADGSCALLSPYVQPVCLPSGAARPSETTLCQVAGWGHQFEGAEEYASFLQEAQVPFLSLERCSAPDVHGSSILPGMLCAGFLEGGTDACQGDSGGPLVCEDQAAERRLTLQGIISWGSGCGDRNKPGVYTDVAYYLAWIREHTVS
# T1 sequence (P00748 20-372 partner limits assumed): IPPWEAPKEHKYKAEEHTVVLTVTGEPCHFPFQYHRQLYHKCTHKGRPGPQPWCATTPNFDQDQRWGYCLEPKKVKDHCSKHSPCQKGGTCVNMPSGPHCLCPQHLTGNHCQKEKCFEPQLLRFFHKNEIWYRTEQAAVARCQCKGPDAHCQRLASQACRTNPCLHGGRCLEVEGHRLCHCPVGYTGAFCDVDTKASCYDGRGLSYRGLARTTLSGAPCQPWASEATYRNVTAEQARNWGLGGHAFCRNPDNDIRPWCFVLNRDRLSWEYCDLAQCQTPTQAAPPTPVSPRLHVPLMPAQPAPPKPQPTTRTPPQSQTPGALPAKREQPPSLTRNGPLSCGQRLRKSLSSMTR
# T2: activated factor XII (FXIIa) (UniProt P00748 20-372; P00748 373-615)
# T2 sequence (looked up) 1: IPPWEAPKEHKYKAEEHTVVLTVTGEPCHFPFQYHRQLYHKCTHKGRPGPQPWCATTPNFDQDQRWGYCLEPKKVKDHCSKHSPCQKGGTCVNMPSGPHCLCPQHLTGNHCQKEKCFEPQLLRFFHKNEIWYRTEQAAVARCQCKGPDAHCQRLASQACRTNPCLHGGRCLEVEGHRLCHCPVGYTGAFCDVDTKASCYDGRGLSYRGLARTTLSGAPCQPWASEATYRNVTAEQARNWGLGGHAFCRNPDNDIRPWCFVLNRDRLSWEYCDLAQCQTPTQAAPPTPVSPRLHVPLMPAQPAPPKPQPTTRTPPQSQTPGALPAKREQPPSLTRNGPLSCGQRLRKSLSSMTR
# T2 sequence (looked up) 2: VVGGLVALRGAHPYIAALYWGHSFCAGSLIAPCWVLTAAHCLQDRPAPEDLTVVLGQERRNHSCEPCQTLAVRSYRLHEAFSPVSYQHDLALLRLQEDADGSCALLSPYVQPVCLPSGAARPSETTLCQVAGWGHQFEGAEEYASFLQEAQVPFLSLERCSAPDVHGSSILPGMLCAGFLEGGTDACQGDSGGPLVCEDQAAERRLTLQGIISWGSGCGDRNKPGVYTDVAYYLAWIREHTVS
# Experiments:
# male C57BL/6J mice = assay: FeCl3-induced carotid artery thrombosis; type: in vivo, mouse; details: 2 500 U/kg i.v., 10% FeCl3, 5 min and 10 min, vs PBS-treated group
# Method in brief: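 Male C57BL/6J mice (6 weeks old, n=6–7) were given i.v. saline (100 µL; control), heparin sodium 2 500 U/kg, or test compound at 0.5 or 2 mg/kg, 5 min before induction, under anaesthesia. Filter paper with 10% (w/v) FeCl3 was applied to the exposed left carotid artery for 30 s. Flow in the region of interest was followed by laser speckle perfusion imaging for 30 min, with images analysed at 5 and 10 min. Occlusion was scored as a red-to-blue change.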
# acute IS patients = details: ref Kim, 2019; Simão et al., 2017; cited from earlier work
# PK [1] = molecular target: T3, PK (Homo sapiens, UniProt P03952); assay: SPR, PK over LE6-coupled chip; type: binding
# PK [2] = molecular target: T3, PK; assay: Chromogenic assay, PK; type: biochemical
# Target sequence in this assay (P03952 391-638 limits assumed): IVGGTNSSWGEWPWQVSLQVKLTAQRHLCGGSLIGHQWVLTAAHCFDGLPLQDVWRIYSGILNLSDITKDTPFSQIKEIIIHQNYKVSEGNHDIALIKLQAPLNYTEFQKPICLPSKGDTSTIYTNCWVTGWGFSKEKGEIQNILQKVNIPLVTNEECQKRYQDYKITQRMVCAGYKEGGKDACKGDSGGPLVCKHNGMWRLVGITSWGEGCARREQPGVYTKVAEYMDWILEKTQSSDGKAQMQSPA
# Target sequence in this assay (P03952 20-390 partner limits assumed): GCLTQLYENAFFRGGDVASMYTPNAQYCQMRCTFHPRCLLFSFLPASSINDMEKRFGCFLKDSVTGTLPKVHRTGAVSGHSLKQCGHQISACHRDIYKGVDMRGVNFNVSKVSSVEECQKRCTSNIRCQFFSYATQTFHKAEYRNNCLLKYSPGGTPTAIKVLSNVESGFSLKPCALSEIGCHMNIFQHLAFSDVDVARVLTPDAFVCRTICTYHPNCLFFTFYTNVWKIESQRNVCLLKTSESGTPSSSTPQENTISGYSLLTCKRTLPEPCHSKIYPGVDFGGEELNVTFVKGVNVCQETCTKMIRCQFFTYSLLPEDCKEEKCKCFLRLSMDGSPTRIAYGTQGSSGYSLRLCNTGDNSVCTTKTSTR
# FXIIa [3] = molecular target: T1, FXIIa; assay: SPR, FXIIa over LE6-coupled chip; type: binding; details: read-out: Kd (dissociation rate constant)
# FXIIa [4] = molecular target: T1, FXIIa; assay: Chromogenic assay, FXIIa; type: biochemical
# erythrocytes = assay: Hemolysis assay; type: cell-based, human; details: up to 200 μg/mL (285 μmol/L), 30 min, 37 °C, PBS pH 7.2, 540 nm
# Method in brief: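 Human blood was centrifuged for 10 min at 3 500 r/min and 25°C. The erythrocytes were resuspended in PBS (0.01 mol/L, pH 7.2) and exposed to test compound (12.5–200 µg/mL, plus 0) or 0.1% Triton X-100 (positive control) for 30 min at 37°C. Samples were spun 5 min at 3 500 r/min and the supernatant A540 read; n=2–3.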
# HEK 293T cells = assay: Cytotoxicity assay; type: cell-based, human; details: 12.5 to 200 μg/mL, 8 h, CCK8
# Method in brief: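 HEK 293T cells were grown in DMEM/F-12 with 10% FBS and 1% penicillin-streptomycin at 37°C, 5% CO2. They were seeded at 3×10^4 cells/well and allowed 12 h to adhere. Test compound (12.5–200 µg/mL, plus 0) was added for 8 h. CCK-8 was then added for 3 h and OD450 read. Viability is given as % of untreated control; n=8–12.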
# mouse splenocytes = assay: Cytotoxicity assay; type: cell-based; details: 12.5 to 200 μg/mL, 8 h, CCK8
# Method in brief: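 Mouse splenocytes were prepared by crushing fresh spleens in PBS and passing them through a 200-mesh sieve. Cells were cultured in RPMI1640 at 37°C, 5% CO2, seeded at 2×10^5 cells/well and given 12 h to settle. Test compound (12.5–200 µg/mL, plus 0) was added for 8 h, followed by CCK-8 for 3 h and an OD450 read. Viability is reported as % of control; n=8–12.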
# [5] = system: mouse peritoneal macrophages; assay: Cytotoxicity assay; type: cell-based; details: 12.5 to 200 μg/mL, 8 h, CCK8
# Method in brief: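 Peritoneal macrophages were elicited in mice with i.p. 3% thioglycollate broth and collected by PBS lavage after 3 days. Cells were cultured in RPMI1640 at 37°C, 5% CO2, seeded at 1×10^6 cells/well and allowed 12 h to adhere. Test compound (12.5–200 µg/mL, plus 0) was added for 8 h, then CCK-8 for 3 h and OD450 read. Viability is expressed as % of control; n=8–12.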
# male C57BL/6 J mice = assay: Bleeding assay; type: in vivo, mouse
# Method in brief: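 Dosing 15 min before cutting: test compound at 0.5 or 2 mg/kg i.v., 0.9% saline (control) or heparin sodium 2 500 U/kg (reference). Mice were male C57BL/6J, 6 weeks old, 18–20 g, n=6–7. Tail cut 2 mm from the tip and immersed in sterile saline at 37°C. Bleeding time recorded until blood flow stopped.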
# [6] = molecular target: T2, activated factor XII (FXIIa); assay: cell-based or functional assay
# plasma kallikrein (PK) [7] = molecular target: T4, plasma kallikrein (PK) (UniProt P03952 20-390; P03952 391-638); assay: SPR
# [8] = molecular target: T2, activated factor XII (FXIIa); assay: SPR
# plasma kallikrein (PK) [9] = molecular target: T4, plasma kallikrein (PK); assay: chromogenic enzyme inhibition assay
# [10] = molecular target: T2, activated factor XII (FXIIa); assay: chromogenic enzyme inhibition assay
# T4 sequence (P03952 20-390, chain 1 of 2): as the sequence (P03952 20-390 partner limits assumed) above
# T4 sequence (P03952 391-638, chain 2 of 2): as the sequence (P03952 391-638 limits assumed) above
molecule,measurement,setting,value
heparin sodium,blood flow after FeCl3-induction,male C57BL/6J mice,increased blood flow at 5 min and 10 min
tissue plasminogen activator [tPA],efficacy in acute IS,acute IS patients,efficacious when administered within 4.5 hours of stroke onset
"LSEEPE [LE6, Leu-Ser-Glu-Glu-Pro-Glu]",kon,PK [1]; read-out: Ka (association rate constant),1790 M⁻¹ s⁻¹
same,koff,PK [1]; read-out: Kd (dissociation rate constant),0.0141 s⁻¹
same,IC50,PK [2],~71 µM
same,koff,FXIIa [3],0.118 s⁻¹
same,IC50,FXIIa [4],71 µM
same,inhibition at 285 µM,FXIIa [4]; read-out: inhibition rate of FXIIa,88.6%
same,hemolysis,erythrocytes,no hemolytic side effects
same,toxic effects on proliferation,HEK 293T cells,no toxic effects
same,toxic effects on proliferation,mouse splenocytes,no toxic effects
same,toxic effects on proliferation,[5],no toxic effects
same,bleeding time,"male C57BL/6 J mice; 0.5 mg/kg i.v., 15 min before tail cut, n=6–7",without notably extending bleeding time
same,bleeding time relative to heparin sodium,male C57BL/6 J mice; LE6 2 mg/kg i.v. vs heparin sodium 2 500 U/kg i.v.,approximately half that induced by the clinically anticoagulant heparin sodium
LSEEPE [oligopeptide LE6 (Leu-Ser-Glu-Glu-Pro-Glu)],"FXIIa activity on chromogenic substrate S-2302, IC50",[6],71 µM
same,Kd,plasma kallikrein (PK) [7],7.88 µM
same,Kd,[8],46.4 µM
same,Ki,plasma kallikrein (PK) [9],44 µM
same,Ki,[10],6.37 µM
